# Compound activity deposited in PubChem BioAssay by several laboratories.
# In the library only some 0.4% were active in any assay of this set; here they are far more common.
# PDI turbidity: PDI (human) enzyme inhibition | P07237 | PDI insulin aggregation turbidity, A650, 90 min | inhibition, % at 10 µM | 0.052% of 350,000 active | AID 588391;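 active means mean inhibition across replicates of 30% or more, whatever share of single replicates reach that level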
# Target sequence (P07237 whole entry, looked up): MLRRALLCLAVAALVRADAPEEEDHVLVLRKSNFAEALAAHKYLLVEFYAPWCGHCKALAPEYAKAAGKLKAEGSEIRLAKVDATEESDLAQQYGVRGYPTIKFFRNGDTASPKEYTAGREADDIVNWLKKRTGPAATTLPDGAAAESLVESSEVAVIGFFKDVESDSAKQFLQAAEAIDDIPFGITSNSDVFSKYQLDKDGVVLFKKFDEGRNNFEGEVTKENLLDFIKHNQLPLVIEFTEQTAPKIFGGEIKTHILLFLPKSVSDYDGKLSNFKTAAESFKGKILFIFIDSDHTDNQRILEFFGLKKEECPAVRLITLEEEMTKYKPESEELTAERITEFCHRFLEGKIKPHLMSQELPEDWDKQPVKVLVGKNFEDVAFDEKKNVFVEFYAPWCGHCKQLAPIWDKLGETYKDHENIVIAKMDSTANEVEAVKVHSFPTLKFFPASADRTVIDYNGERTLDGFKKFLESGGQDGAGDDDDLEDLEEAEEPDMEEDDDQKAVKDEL
# ERp5 inh: blocks human ERp5 reductase activity on insulin; 0.05% of 350,000 active; ERp5 insulin aggregation, absorbance 650 nm, 90 min; Q15084; inhibition, % at 9.99 µM;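 active means mean replicate inhibition above about 25%, with every replicate also reaching it, limit read from the data, passing the limit was not always enough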
# Tb MetRS inh: Trypanosoma brucei MetRS inhibition; AID 624268; inhibition, % at 11.9 µM; 0.4% of 360,000 active; purified T. brucei MetRS, ATP depletion, Kinase-Glo luminescence;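 active means inhibition above a per-plate cutoff of the control wells' mean inhibition plus 3 SD, cut at about 5.5% in these data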
#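 assay system = parasite MetRS enzyme | timing = 15 min preincubation, 2 h reaction, all 25 °C | evaluation = percent inhibition relative to median high and low control wells | medium = HEPES buffer containing pyrophosphatase, BSA, spermine, DTT | compound = single dose, 11.9 µM final nominal, 0.9% final DMSO | detection = Kinase-Glo luminescence, ATP depletion format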
# TbMetRS confirm: confirmation of Trypanosoma brucei MetRS inhibitors; shares compounds with Tb MetRS inh; T. brucei MetRS enzyme, luminescence (ATP depletion); inhibition, % at 11.9 µM; 93% of 1,400 active; in the data active means inhibition above about 7%
# Jurkat cytotox: kills Jurkat cells in T. brucei MetRS counterscreen. shares compounds with Tb MetRS inh. Jurkat cells viability, ATP luminescence. inhibition, % at 8.3 µM. 12% of 1,400 active. AID 624413; in the data active means inhibition above about 15%
# Tb MetRS inh FP: inhibits T. brucei methionyl tRNA synthetase in orthogonal FP test; shares compounds with Tb MetRS inh; purified T. brucei MetRS, fluorescence polarization; inhibition, % at 11.9 µM; 44% of 1,400 active; AID 651607; in the data active means inhibition above about 17%
# A number is an active result; n = inactive; x = no result shown.
SMILES,PDI turbidity,ERp5 inh,Tb MetRS inh,TbMetRS confirm,Jurkat cytotox,Tb MetRS inh FP
C[C@@H]1CCCCO[C@@H](CN(C)S(=O)(=O)c2ccc(Cl)cc2)[C@@H](C)CN([C@@H](C)CO)C(=O)c2cc(NC(=O)NC3CCCCC3)ccc2O1,x,n,x,x,x,x
N#C/C(=C(/O)CCl)c1nnc2n1CCCCC2,n,n,n,x,x,x
CCc1c(O)nc(SCC(=O)Nc2ccccc2)n(-c2ccccc2)c1=O,n,n,n,x,x,x
C[C@@H]1CCCCO[C@@H](CN(C)CC2CC2)[C@@H](C)CN([C@H](C)CO)C(=O)c2cc(NS(=O)(=O)c3cn(C)cn3)ccc2O1,x,n,x,x,x,x
O=C(CSc1nnc2c(n1)[nH]c1ccccc12)Nc1ccc(N2CCOCC2)cc1,n,n,n,x,x,x
COc1ccc(-c2nnc(SC(C(=O)c3c[nH]c4ccccc34)c3ccccc3)n2N)cc1OC (configuration not stated),n,n,16,28,n,18
C[C@H](CO)N1C[C@H](C)[C@H](CN(C)Cc2ccc(Cl)c(Cl)c2)OCc2cnnn2CCCC1=O,x,n,x,x,x,x
O=C(C[C@H]1C[C@H]2c3cc(NC(=O)C4CCOCC4)ccc3O[C@H]2[C@H](CO)O1)NCc1ccc2c(c1)OCO2,x,n,x,x,x,x
O=C(NCc1nc2ccccc2[nH]1)C1=C[C@@H](c2ccc(C(F)(F)F)cc2)C[C@@H](OCc2ccc(CO)cc2)O1,n,x,37,79,n,49
COc1ccccc1-c1cn(CC[C@@H]2CC[C@@H](NC(=O)C3CCC3)[C@H](CO)O2)nn1,x,n,x,x,x,x
CCOc1cc(/C=C2\SC(=S)N(NS(=O)(=O)c3ccc(C)cc3)C2=O)ccc1O,n,n,5.8,11,n,32
CCOC(=O)N1CCN(C(=O)CCCn2c(=O)[nH]c3ccccc3c2=O)CC1,n,x,n,x,x,x
Cc1ccc(C)c(NC(=O)CN(C)C(=O)c2ccc(-c3ccc(Cl)cc3)o2)c1,n,n,n,x,x,x
CCN(CC)CCNC(=O)c1ccc(NC(=O)c2ccc(-n3cncn3)c([N+](=O)[O-])c2)cc1,n,n,17.4,36.5,n,n
CC(=O)N(C)C[C@H]1Oc2cc(Br)ccc2S(=O)(=O)N([C@@H](C)CO)C[C@H]1C,x,n,x,x,x,x
O=C(Nc1ccc(Cl)c(Cl)c1)Nc1cc(S(=O)(=O)N2CCOCC2)ccc1N1CCCC1,n,x,8.0,16,n,n
C[C@H](NC(=O)C[C@@H]1CC[C@@H](NC(=O)C2CCC2)[C@@H](CO)O1)c1ccccc1,x,n,x,x,x,x
Cc1ccc(-c2csc(NC(=O)CSc3nnc4c(n3)[nH]c3ccccc34)n2)cc1,n,x,7.7,15,18,n
Cc1cccc(S(=O)(=O)N2CCCCN3[C@H](CO)[C@@H](c4ccc(-c5cccnc5)cc4)[C@@H]3C2)c1,x,n,x,x,x,x
O=C1CC(c2nc3ccccc3[nH]2)CN1Cc1ccccc1 (configuration not stated),n,n,n,x,x,x
O=C(NCCN1CCN(c2ccccc2)CC1)Nc1ccc(Cl)cc1,n,n,n,x,x,x
C[C@H]1CN([C@@H](C)CO)C(=O)Cc2cc(NS(=O)(=O)c3ccc(Cl)cc3)ccc2O[C@@H]1CN(C)C(=O)NC1CCCCC1,x,n,x,x,x,x
O=C(c1cccc(F)c1)N1CCCCN2[C@H](CO)[C@@H](c3ccc(-c4ccc(F)cc4)cc3)[C@H]2C1,x,n,x,x,x,x
COc1ccc(Cl)cc1N1CC(c2nc3ccccc3[nH]2)CC1=O (configuration not stated),n,n,5.7,10,n,n
O=C(Cn1cc(C(=O)c2cccs2)c2ccccc21)NCc1ccc2c(c1)OCO2,x,n,21,35,n,n
SMILES,PDI turbidity,ERp5 inh,Tb MetRS inh,TbMetRS confirm,Jurkat cytotox,Tb MetRS inh FP
O=c1[nH]c2ccccc2nc1-c1nnnn1C1CCCC1,x,n,n,x,x,x
C[C@H]1CN([C@@H](C)CO)C(=O)Cc2cc(NS(=O)(=O)c3ccc(Cl)cc3)ccc2O[C@H]1CN(C)Cc1ccncc1,x,n,x,x,x,x
COc1ccc(NC(=O)CN(C)C(=O)CCSc2ccc(F)cc2)cc1,n,n,8.7,33,n,n
CC(=O)Nc1ccc(NC(=O)CSc2nnc(NC(=O)C3CC3)s2)cc1,n,n,n,x,x,x
Cc1ccc(NC(=O)CN(C)C(=O)CCOc2cccc(C)c2)cc1,n,x,6.0,11,n,n
COc1ccc(N2CCN(CCNC(=O)Nc3ccc(Cl)cc3)CC2)cc1,n,n,12,25,n,n
C[C@H]1CCCCO[C@H](CN(C)S(=O)(=O)c2ccc(F)cc2)[C@@H](C)CN([C@@H](C)CO)C(=O)c2cc(NS(C)(=O)=O)ccc2O1,x,n,x,x,x,x
O=C(NCc1ccccc1)C1=C[C@H](c2ccc(Br)cc2)C[C@H](OCc2ccc(CO)cc2)O1,n,n,n,x,x,x
O=C(CCC(=O)Nc1ccccc1Cl)N/N=C/c1c[nH]c2ccccc12,n,n,8.0,16,n,n
CCc1cc(Cn2nc(-c3ccccc3)cc2C(=O)NCc2cccc(Br)c2)on1,n,n,53,77,n,69
CCOC(=O)C1(Cc2ccccc2)NC(c2ccccc2F)C2C(=O)N(CC)C(=O)C21 (configuration not stated),n,x,n,x,x,x
CS(=O)(=O)c1ccc(Cl)c(NC(=O)c2ccc(-n3cncn3)c([N+](=O)[O-])c2)c1,n,n,57.2,81.4,n,67.0
Clc1ccc(-c2nnc(SCc3nc4ccccc4[nH]3)o2)c(Cl)c1,n,x,78,101,n,90
O=C1CC(c2nc3ccccc3[nH]2)CN1c1ccccc1F (configuration not stated),x,n,n,x,x,x
CN(CC(=O)Nc1ccccc1Cl)C(=O)CCSc1ccc(F)cc1,n,n,n,x,x,x
CN(CC(=O)Nc1cccc(F)c1)C(=O)c1ccc(-c2ccc(Cl)cc2)o1,n,n,21,39,n,24
CC(C)(C)[C@@H]1C=C(C(=O)NCc2ccccc2)O[C@H](OCc2ccc(CO)cc2)C1,n,n,n,x,x,x
O=S(=O)(NCC[C@H]1CC[C@@H](NS(=O)(=O)c2cccc(F)c2)[C@@H](CO)O1)c1cccc(F)c1,x,n,x,x,x,x
CS(=O)(=O)Cc1nc2ccccc2n1CC(=O)Nc1cccc(S(=O)(=O)N2CCCC2)c1,n,n,10.2,33.0,n,n
CC(C)NC(=O)N(C)C[C@@H]1Oc2ccc(NC(=O)Cc3ccccc3)cc2CC(=O)N([C@H](C)CO)C[C@H]1C,x,n,x,x,x,x
Cc1ccc2[nH]c3nc(SCC#N)nnc3c2c1,n,n,n,x,x,x
O=C(CSc1nc2ncccc2[nH]1)Nc1ccc2c(c1)OCO2,n,n,16,27,n,17
CC(C)NC(=O)N(C)C[C@H]1Oc2ccc(NC(=O)CCC(F)(F)F)cc2CC(=O)N([C@H](C)CO)C[C@@H]1C,x,n,x,x,x,x
C[C@@H]1CN([C@H](C)CO)C(=O)c2ccccc2-c2ccccc2CO[C@@H]1CN(C)S(=O)(=O)c1ccsc1,x,n,x,x,x,x
C[C@H]1CCCCO[C@H](CN(C)C(=O)Nc2ccccc2)[C@@H](C)CN([C@@H](C)CO)C(=O)c2cc(N(C)C)ccc2O1,x,n,x,x,x,x
COc1ccccc1NS(=O)(=O)c1cccc(NC(=O)Nc2cccc(Cl)c2)c1,n,x,31,41,n,72
C[C@@H]1CN([C@H](C)CO)C(=O)c2cc(-c3ccccc3)cnc2O[C@H]1CN(C)C(=O)c1ccccc1F,x,n,x,x,x,x
COc1ccc(NC(=O)N(C)C[C@@H]2Oc3ccc(NS(=O)(=O)c4cccs4)cc3C(=O)N([C@@H](C)CO)C[C@@H]2C)cc1,x,n,x,x,x,x
O=C(C[C@H]1CC[C@H]2[C@@H](COC[C@@H](O)CN2C(=O)Nc2ccc(Cl)cc2)O1)NCc1ccncn1,x,n,x,x,x,x
